Apaf-1 act: activators of human Apaf-1 apoptosome | O14727 | Apaf-1 apoptosome caspase-3 activation, DEVD-Rh110 fluorescence; hits give low values | activity change, negative = activation, % at 20 µM | 0.31% of 330,000 active;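 active = activity change at or below -40% at 20 µM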
Target sequence (O14727 whole entry, looked up): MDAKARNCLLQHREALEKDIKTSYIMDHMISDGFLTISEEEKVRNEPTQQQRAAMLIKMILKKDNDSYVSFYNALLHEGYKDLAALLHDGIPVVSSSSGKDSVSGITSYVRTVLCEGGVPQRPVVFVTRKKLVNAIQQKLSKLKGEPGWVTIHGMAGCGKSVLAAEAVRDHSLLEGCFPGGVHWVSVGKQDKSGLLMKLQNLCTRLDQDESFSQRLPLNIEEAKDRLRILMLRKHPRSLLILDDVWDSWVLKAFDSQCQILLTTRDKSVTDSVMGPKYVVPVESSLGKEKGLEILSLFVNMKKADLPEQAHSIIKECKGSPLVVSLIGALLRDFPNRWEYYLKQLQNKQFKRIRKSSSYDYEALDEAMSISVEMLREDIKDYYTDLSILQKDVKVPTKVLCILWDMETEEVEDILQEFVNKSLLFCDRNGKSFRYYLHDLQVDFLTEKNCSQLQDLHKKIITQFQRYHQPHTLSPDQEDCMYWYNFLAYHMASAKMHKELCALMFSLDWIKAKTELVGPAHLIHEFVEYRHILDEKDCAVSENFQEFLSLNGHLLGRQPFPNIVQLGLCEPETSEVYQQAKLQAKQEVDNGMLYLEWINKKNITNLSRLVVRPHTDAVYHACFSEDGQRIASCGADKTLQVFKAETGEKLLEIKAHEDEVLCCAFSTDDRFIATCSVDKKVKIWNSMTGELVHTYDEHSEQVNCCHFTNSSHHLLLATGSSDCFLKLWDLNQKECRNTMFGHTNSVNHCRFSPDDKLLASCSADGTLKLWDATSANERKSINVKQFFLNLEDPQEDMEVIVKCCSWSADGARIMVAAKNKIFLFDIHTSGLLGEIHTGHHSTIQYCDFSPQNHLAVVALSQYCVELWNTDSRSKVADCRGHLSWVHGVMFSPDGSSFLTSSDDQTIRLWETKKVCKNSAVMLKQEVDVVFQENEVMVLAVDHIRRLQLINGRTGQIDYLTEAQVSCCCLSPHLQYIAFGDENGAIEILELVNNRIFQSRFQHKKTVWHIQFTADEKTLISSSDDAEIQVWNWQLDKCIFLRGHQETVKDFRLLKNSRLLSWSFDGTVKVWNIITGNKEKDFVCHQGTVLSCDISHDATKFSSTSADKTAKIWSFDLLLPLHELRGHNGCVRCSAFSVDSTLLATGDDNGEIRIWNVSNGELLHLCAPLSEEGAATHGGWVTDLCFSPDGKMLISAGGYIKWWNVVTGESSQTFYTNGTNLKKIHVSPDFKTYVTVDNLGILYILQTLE
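System: Reconstituted apoptosome of Apaf-1, cytochrome c, caspase-9, procaspase-3 | Reagent: dATP, cytochrome c, and (Z-DEVD)2-Rh110 caspase-3 substrate | Times: 30 min compound preincubation and 50 min reaction, both room temperature | Detection: Caspase-3-released Rh110 fluorescence, 540 nm emission, 480 nm excitation | Measure: Caspase-3 activity via Apaf-1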
Rh110 interf act: counter-screen for Apaf-1 activators: fluorescence interference. shares compounds with Apaf-1 act. Rh110 fluorescence interference, quenched caspase reaction, Ex480/Em540. fluorescence interference (activity change), % at 20 µM, hits read low. 980 tested, under 10 active. AID 504616;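 active = mean activity change at or below -40% when tested at 20 µM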
Apaf-1 act conf2: confirmation of human Apaf-1 activators; reconstituted apoptosome caspase-3 activity, DEVD-Rh110 fluorescence; hits give low values; shares compounds with Apaf-1 act; activity change, negative = activation, % at 20 µM; 5% of 980 active; AID 504617;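 active = mean activity change at or below -40%, meaning activation of 40% or more, at 20 µM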
Fluor interf act: counter-screen for Apaf-1 activators: fluorescence interference, dose response | shares compounds with Apaf-1 act | fluorescence interference counterscreen, Apaf-1 activator assay | EC50, µM | 55 tested, under 10 active; call rule not given here
* = called active by the depositor; . = not tested or not shown. These entries were drawn from the full list.

SMILES	Apaf-1 act	Rh110 interf act	Apaf-1 act conf2	others
CC1=[N+](C)c2ccc3ccccc3c2C1(C)C	41.9	.	.
Cc1cc(OCC(=O)NCCO)ccc1Cl	-53.5*	7.0	10.5
COC(=O)c1ccccc1NC1=C/C(=N\S(=O)(=O)c2cccs2)c2ccccc2C1=O	91.9	.	.
CCCCCNC(=O)c1cn(CC)c2cc(N3CCN(C)CC3)c(F)cc2c1=O	-72.1*	5.3	13.9
CCCC(C(=O)NC(C)(C)C)N(Cc1ccc(F)cc1)C(=O)c1snc(C(N)=O)c1N (stereo unspecified)	-107.9*	14.2	14.5
CC(C)N(C(=O)[C@H]1C[C@H](CC(=O)NCCCN(C)C)C(=O)N2CCc3c([nH]c4cc(-c5ccco5)ccc34)[C@]12C)C(C)C	51.7	.	.
COc1ccc(-c2sc3cc4c(cc3c2C#CC2(N)CCCCC2)OCO4)cc1	72.0	.	.
COc1cc(/C=C2\C(=O)N(CCC#N)N=C2C)ccc1OCC(=O)Nc1ccccc1	93.5	.	.
COc1ccc(C(=O)O)cc1NC(=S)NC(=O)CSc1ccc(Cl)cc1	-151.7*	-11.1	15.1
CCCCN(CC)c1nc(N)c2c(N)nc(OCC)cc2c1C#N	97.8	.	.
CN(C)c1ccc(NC(=O)Oc2ccccc2)cc1	48.3	.	.
O=C(N/N=C/c1ccc(OC(=O)c2ccccc2)cc1)c1ccc(CN2CCOCC2)cc1	-67.9*	0.4	11.1
Cc1ccc(S(=O)(=O)NC(=O)Nc2ccccc2)cc1	-528.6*	1.9	7.8
O=C(CSc1ccc2c(c1)OCCO2)Nc1ccc2c(c1)OCO2	-577.5*	9.8	11.1
Cc1[nH][nH]c(=O)c1C(c1ccc(-c2cccc(C(=O)O)c2)o1)c1c(C)[nH][nH]c1=O	77.6	.	.
FC(F)(F)c1cc(CCN2CCNC[C@@H]2c2ccccc2)cc(C(F)(F)F)c1	60.6	.	.
CCC1(C)NC(=O)N(CC(=O)N2CCC(Cc3ccccc3)CC2)C1=O (stereo unspecified)	58.3	.	.
CCS(=O)(=O)NCCc1csc(C)n1	-484.3*	8.4	12.2
COc1ccc(-c2nc(-c3ccc(Br)o3)no2)cc1OC	-45.3*	6.9	17.0
Oc1c(Br)cc(C=Nc2ccc3nc(-c4ccccc4)[nH]c3c2)c(O)c1Br	64.9	.	.
O=[N+]([O-])c1cc(Br)c(O)c(C=Nc2ccc(N3CCOCC3)cc2)c1	68.2	.	.
CCCCCCC(=O)Nc1nc(C)c(-c2csc(Nc3cc(OC)ccc3OC)n2)s1	49.0	.	.
COc1ccc(OCc2cc(C(=O)NC3CCOCC3)no2)c2ccccc12	40.6	.	.
CCCCCCCCCCOC(=O)Cn1c(COc2ccccc2C)[n+](C)c2ccccc21	80.8	.	.
Cc1ccc(S(=O)(=O)/N=C2\C=C(Nc3cccc(C(=O)O)c3)C(=O)c3ccccc32)c(C)c1	90.2	.	.	Fluor interf act=>100
SMILES	Apaf-1 act	Rh110 interf act	Apaf-1 act conf2	others
COc1ccc(CCN(C)C(=O)C2CC(=O)N(Cc3ccc(C)cc3)C2)cc1OC (stereo unspecified)	55.8	.	.
CC(C)c1ccc(/C=N/Nc2cc(N3CCOCC3)nc(N3CCOCC3)n2)cc1	62.1	.	.
O=C(NCCCn1ccnc1)c1cc(Cl)cc(Cl)c1	-105.7*	-38.4	7.3
CCCCn1c(NC(C)=O)c(C#N)c2nc3ccccc3nc21	84.5	.	.
Cc1ccc(NC(=O)N2CCCC2C(=O)Nc2ccc3c(c2)OCCO3)cc1 (stereo unspecified)	-82.8*	-1.2	10.5
Cc1ccc2cc(C(c3nnnn3Cc3ccccc3)N3CCc4ccccc43)c(=O)[nH]c2c1 (stereo unspecified)	43.3	.	.
Nc1c(C(=O)NCc2ccco2)c2nc3ccccc3nc2n1CCc1ccccc1F	61.4	.	.
Cc1cc2cc(CNC(=O)c3ccc(S(=O)(=O)N(C)C)cc3)ccc2n1C	45.4	.	.
C/C(=N\NC(=O)CNc1cccc2ccccc12)c1ccccc1	83.5	.	.
CC(=O)N1CCN(C(=S)NC(=O)C23CC4CC(CC(C4)C2)C3)CC1	47.5	.	.
COC(=O)C1=C(C)N(Cc2ccccc2)C(=NCc2ccc(OC)cc2)N[C@H]1c1cccc(F)c1	55.6	.	.
C#CCOCCOCCOCCNc1nc(N2CCN(C(=O)CCCCCCCCCCNC(=O)[C@H](CO)n3cc(CCCCCN)nn3)CC2)nc(N2CCN(C(=O)CCCCCCCCCCNC(=O)[C@H](CCCN=C(N)N)n3cc(C[C@@H](C)CC)nn3)CC2)n1	60.9	.	.
O=C(N/N=C/c1ccc(-c2ccccc2[N+](=O)[O-])o1)c1cncc(Br)c1	80.8	.	.
CSc1ccccc1NC(=O)COc1ccc2c(c1)OCO2	45.3	.	.
CCN(CC(=O)Nc1ccccc1C(F)(F)F)C(=O)c1ccccc1SCC(=O)N1CCCC1	42.9	.	.
CC[C@H](C)Cc1cn([C@@H](CCCN=C(NC(=O)OC(C)(C)C)NC(=O)OC(C)(C)C)C(=O)NCCCCCCCCCCC(=O)N2CCN(C(=O)OC(C)(C)C)CC2)nn1	57.3	.	.
CN1CCc2c(C#N)c(N3CCCCC3)nc(NCc3ccccc3)c2C1	52.0	.	.
N#C/C(=C/c1ccc(N2CCOCC2)o1)c1ccc(Br)cc1	-108.8*	-1.8	19.0
CSc1nc2c(c(=O)[nH]c(=O)n2C)n1Cc1ccccc1	-47.5*	3.4	13.0
O=C(Nc1cccc2cccnc12)c1cccc([N+](=O)[O-])c1	-342.3*	10.0	17.1
Cc1cccc(C)c1NC(=O)CN1CCN(CCCC(c2ccc(F)cc2)c2ccc(F)cc2)CC1	51.3	.	.
Cc1nnc(N/N=C/c2cccc(OCc3ccc(Cl)c(Cl)c3)c2)n1N	77.1	.	.
Cc1ccc(C)c(N2CCN(S(=O)(=O)c3cn(C)cn3)CC2)c1	-77.7*	-4.0	7.7
CCOC(=O)c1[nH]c2ccc(OC)cc2c1NC(=O)c1nonc1C	-143.6*	2.3	2.3
O=C(Nc1cccc([N+](=O)[O-])c1)Nc1ccc2c(c1)OCCO2	-288.0*	4.9	3.2
SMILES	Apaf-1 act	Rh110 interf act	Apaf-1 act conf2	others
N#Cc1ccsc1NC(=O)c1ccc(Cl)c([N+](=O)[O-])c1	47.9	.	.
CC(=O)Nc1ccc2nc3ccccc3nc2c1	49.8	.	.
COc1ccc(CCn2c(N)c(C(=O)NCc3ccco3)c3nc4ccccc4nc32)cc1OC	62.8	.	.
Cc1ccccc1NC(=S)Nc1cccc2cnccc12	90.9	.	.
CC(=O)c1cccc(NC(=O)CSc2ccc(-c3ccco3)nn2)c1	45.2	.	.
COc1ccc(CN2C(=O)Cc3c2nc(N)c2c(N)nc(N4CCOCC4)c(C#N)c32)cc1	86.4	.	.
S=C(Nc1ccc2[nH]ccc2c1)NC1CCCCC1	-86.4*	2.3	20.8
